The values below come from ChEMBL document CHEMBL1122142, “Synthesis and antiinflammatory activity of hexahydrothiopyrano[4,3-c]pyrazoles and related analogues” (J Med Chem, 1982).

For data set [1], the system named is Mus musculus. The experiment in a line: The compound was evaluated for the mouse active Arthus (MAA) reaction activity for an ip dose of 150 mg/kg in mouse; 31-40%. Format: functional. The following applies: route intraperitoneal. The method in brief:
(§1)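 CD-1 mice were sensitized ip with a 1:1 Freund's complete adjuvant emulsion containing BSA in saline, 5 weeks before challenge. Compound was suspended in 1% Na CMC in pyrogen-free saline and given as one ip or oral dose 1 h before skin challenge with BSA. Screening doses were 150 mg/kg ip and 300 mg/kg po, with some at 75 or 50 mg/kg ip. Lesions were excised 3.5 h after challenge and weighed against controls.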

For data set [2], the system named is Mus musculus. The experiment in a line: Inhibition of Mouse Active Arthus reaction following 150 mg/Kg i.p.; 41-60% inhibition. Format: functional. The following applies: Mus musculus, ip.
Data set [3] relates to Cavia porcellus. Description: Tested in delayed hypersensitivity skin reaction (DHSR) after subcutaneous administration, activity reported as percent inhibition of erythema/induration of lesion; 10/8. The data set is classed as functional.
The test system of data set [4] is Mus musculus. The experiment in a line: The compound was evaluated for the mouse active Arthus (MAA) reaction activity for an ip screening dose of 75 mg/kg in mouse; 31-40%. Format: functional. The conditions noted are these: route intraperitoneal. The method in brief: as §1
Data set [5] relates to Mus musculus. Description: Mouse active Arthus (MAA) reaction activity was determined for an ip dose of 150 mg/kg in mouse. The conditions noted are these: route intraperitoneal. The data set is classed as functional.
Data set [6] has as its system Cavia porcellus. Description: Tested in delayed hypersensitivity skin reaction (DHSR) after subcutaneous administration, activity reported as percent inhibition of erythema/induration of lesion; 4/0. Format: functional. Summed up: (§2)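 Male Hartley guinea pigs were sensitized with Mycobacterium tuberculosis in Freund's incomplete adjuvant, injected into each hind footpad and subcutaneously at the neck. After 3 weeks, 1.2 μg PPD was given intradermally. Compound in sesame oil was given sc, 3 animals per group, 30 min before and 5 h after PPD; screening dose 50 mg/kg.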

For data set [7], the system named is Mus musculus. The experiment in a line: Mouse active Arthus (MAA) reaction activity was determined for an ip dose of 150 mg/kg in mouse; 31-40%. The data set is classed as functional. The following applies: route intraperitoneal.
In data set [8] the test system is Cavia porcellus. Description: Tested in delayed hypersensitivity skin reaction (DHSR) after subcutaneous administration, activity reported as percent inhibition of erythema/induration of lesion; 1/20. Format: functional.
The species entered for data set [9] is Mus musculus. Description: Mouse active Arthus (MAA) reaction activity was determined for peroral dose of 300 mg in mouse; 21-30%. Format: functional.
Data set [10] deals with Cavia porcellus. The experiment in a line: Tested in delayed hypersensitivity skin reaction (DHSR) after subcutaneous administration, activity reported as percent inhibition of erythema/induration of lesion; 5/18. Format: functional. Summed up:
as §2

For data set [11], the system named is Mus musculus. The experiment in a line: Inhibition of Mouse active Arthus (MAA) reaction activity was determined for an ip dose of 150 mg/kg in mouse; 21-30%. The data set is classed as functional. The following applies: route intraperitoneal.
The subject of data set [12] is Cavia porcellus. Description: Tested in delayed hypersensitivity skin reaction (DHSR) after subcutaneous administration, activity reported as percent inhibition of erythema/induration of lesion; 4/12. Format: functional. The method in brief: as §2
Data set [13] is described as follows: Acute toxicity as LD50 value was determined in mice administered orally. The data set is classed as organism-based. The following applies: mouse, in vivo, po.
A short description of data set [14]: Therapeutic ratio was determined for peroral administration. The conditions noted are these: po; read-out: TR.
The nature of data set [15]: Therapeutic ratio was determined for intraperitoneal administration. Format: ADME. The conditions noted are these: ip; read-out: TR.
The nature of data set [16]: Acute toxicity as LD50 value was determined in mice administered intraperitoneally. The data set is classed as organism-based. The following applies: mouse, in vivo, ip.
For data set [17], the system named is Mus musculus. Description: Carrageenan-induced edema was determined value for oral administration. The data set is classed as functional. The following applies: read-out: ID50 (the source's name). Summed up: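 Adult male Sprague-Dawley (CD) rats, 160–200 g. Single dose in 1% CMC given 2 h before footpad injection of 0.05 mL 1% carrageenin in pyrogen-free saline. Paws removed and weighed at 3 h, with the contralateral paw as control. ID50 is the dose giving 50% edema inhibition.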

For `CCCn1nc(-c2ccccc2)c2c1/C(=C/c1ccccc1)COC2`, the inhibition in vivo at 150 mg/kg in [1] was found to be 31%.

In data set [2], `CCCn1nc(-c2ccc(Cl)cc2)c2c1/C(=C/c1ccc(Cl)cc1)CSC2` showed an inhibition in vivo at 150 mg/kg of 41%.

`COc1ccc(/C=C2\CS(=O)(=O)CC3C2=NN(CCCN2CCN(C)CC2)C3c2ccc(OC)cc2)cc1` (centres undefined): the Activity in data set [3] came out at 10. The molecule further came in with an inhibition in vivo at 75 mg/kg in [4] of 31%.

`C#CCN1N=C2/C(=C/c3ccccc3)CS(=O)(=O)CC2C1c1ccccc1` (centres undefined): in data set [5], the inhibition in vivo at 150 mg/kg is under 20%. For the same molecule, in data set [6], the Activity is on record as 4.

`O=C(c1ccc(Cl)cc1)N1N=C2/C(=C/c3ccccc3)CS(=O)(=O)CC2C1c1ccccc1` (centres undefined) yielded an inhibition in vivo at 150 mg/kg in [7] of 31%. The Activity in data set [8] turned out to be 1.

For the molecule `O=C(c1ccccc1)N1N=C2/C(=C/c3ccccc3)CS(=O)(=O)CC2C1c1ccccc1` (centres undefined), the Inhibition in data set [9] was 21%. The same molecule showed an inhibition in vivo at 150 mg/kg in [5] of over 60%.

Take `CCCN1N=C2/C(=C/c3ccccc3)CN(C)CC2C1c1ccccc1` (centres undefined): the Activity in data set [10] is on record as 5. Further, the inhibition in vivo at 150 mg/kg in data set [2] is 41%.

The molecule `CCCN1N=C2/C(=C/c3ccccc3)C[S+]([O-])CC2C1c1ccccc1` (single isomer, unassigned; isomer A) had an inhibition in vivo at 150 mg/kg in data set [11] of 21%.

`CCCN1N=C2/C(=C/c3ccc(OC)cc3)C[S+]([O-])CC2C1c1ccc(OC)cc1` (single isomer, unassigned; isomer A): the Activity in [12] turned out to be 4. The molecule also registered an inhibition in vivo at 150 mg/kg in [2] of 41%.

Turning to `CCCN1N=C2/C(=C/c3ccccc3)C[S+]([O-])CC2C1c1ccccc1` (single isomer, unassigned; isomer B), the inhibition in vivo at 150 mg/kg in [2] is 41%.

Take `COc1cc2c(c(OC)c1OC)-c1ccc(OC)c(=O)cc1[C@@H](NC(C)=O)CC2` [COLCHICINE]: the results for the LD50 in data set [13] and in data set [16] were 13.5 mg/kg and 3.5 mg/kg, respectively. In addition, the selectivity ratio worked out at 1 in data set [14] and 1.5 in [15]. Moreover, the ED50 in data set [17] stood at 13.2 mg/kg.

Consider `COc1ccc2c(c1)c(CC(=O)O)c(C)n2C(=O)c1ccc(Cl)cc1` [INDOMETHACIN], for which the selectivity ratio in data set [14] stood at 0.04. Besides, the ED50 in [17] amounted to 517 mg/kg.

For the molecule `COc1ccc2cc([C@H](C)C(=O)O)ccc2c1` [NAPROXEN], in [17], the ED50 turned out to be 411 mg/kg.
